Assay outcomes from PubChem.
A selection: hits, their analogues and other compounds. The true share with any hit is near 1.7%.
HNF4A DNA FP: change in binding of human HNF4 alpha to DNA | AID 1224865 | activity change, % at 10 µM | HNF4a-FITC DNA binding, fluorescence polarization, 1 h | 0.3% of 360,000 active; in the data active means activity change above about 30%, passing the limit was not always enough
TPT1 inh: blocks Candida albicans tRNA 2'-phosphotransferase; recombinant caTPT1, FP RNA substrate dephosphorylation; inhibition, % at 5 µM; 0.81% of 300,000 active;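 active means inhibition above the mean of all tested compounds plus 3 SD, set per screening campaign, cut at about 24% in these data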
IDE cell activ: activators of human insulin-degrading enzyme in cells; HEK cells, FAbeta-B cleavage, fluorescence polarization; 0% vehicle, 100% cell-free pure enzyme wells; activation, % at 5.96 µM; 0.073% of 340,000 active; P14735;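 active means activation above the mean of all tested compounds plus 3 SD, set per screening campaign, cut at about 17% in these data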
CSN deneddyl inh: blocks human CSN-mediated cullin deneddylation. Q92905. Purified CSN, SCF-Nedd8-OG deneddylation, fluorescence polarization. inhibition, % at 12.5 µM. 0.38% of 360,000 active;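 active means pattern-corrected inhibition above about 35%, with an unprinted fluorescence ratio check between 0.5 and 1.5, limit read from the data, passing the limit was not always enough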
Target sequence (Q92905 whole entry, looked up, one chain of several): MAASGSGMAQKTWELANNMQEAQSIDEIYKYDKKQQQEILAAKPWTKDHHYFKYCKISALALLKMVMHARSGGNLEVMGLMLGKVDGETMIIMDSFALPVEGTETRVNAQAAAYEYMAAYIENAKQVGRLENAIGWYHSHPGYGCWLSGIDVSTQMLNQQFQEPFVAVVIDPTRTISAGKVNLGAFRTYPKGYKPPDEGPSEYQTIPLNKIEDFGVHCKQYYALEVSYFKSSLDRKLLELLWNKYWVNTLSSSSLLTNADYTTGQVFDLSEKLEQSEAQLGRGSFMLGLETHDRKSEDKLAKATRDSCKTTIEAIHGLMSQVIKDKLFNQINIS
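Test system: purified human Csn5 enzyme expressed in HEK293T cells. Amount: 0.24 nM enzyme. Reagent: SCFSkp2-Nedd8OG substrate at 10 nM final. Schedule: 90 min incubation of compound, enzyme and substrate at room temperature. Detection: fluorescence polarization. Read-out: % inhibition of substrate cleavage by Csn5.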
IDE inh: inhibitors of human insulin-degrading enzyme in cells | P14735 | HEK cells, FAbetaB cleavage, fluorescence polarization | inhibition, % at 5.59 µM | 0.41% of 320,000 active | AID 434962;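 active means percent inhibition above the average of all tested compounds plus 3 SD, set per screening campaign, cut at about 16% in these data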;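 further: IDE supplied by intact live HEK cells; FP after avidin binding of uncleaved biotin substrate so inhibition keeps polarization high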
Rpn11 inh: blocks the human proteasome subunit Rpn11. 0.59% of 360,000 active. human 26S proteasome, Ub4-pepOG fluorescence polarization; 20S core pre-blocked with epoxomicin. calls only at 20 µM. O00487;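 active means inhibition at 20 µM, scaled to each plate's controls, above about 33%, limit read from the data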
Target sequence (O00487 whole entry, looked up): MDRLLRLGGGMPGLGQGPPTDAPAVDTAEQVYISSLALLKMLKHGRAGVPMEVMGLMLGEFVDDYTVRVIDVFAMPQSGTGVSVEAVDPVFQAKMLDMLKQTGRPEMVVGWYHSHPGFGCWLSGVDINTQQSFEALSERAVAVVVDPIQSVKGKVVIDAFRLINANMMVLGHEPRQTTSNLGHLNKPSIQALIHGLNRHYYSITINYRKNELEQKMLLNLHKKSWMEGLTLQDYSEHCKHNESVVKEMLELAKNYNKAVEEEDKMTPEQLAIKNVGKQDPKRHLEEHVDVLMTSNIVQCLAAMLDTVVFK
caTPT1 confirm: confirmation of Candida albicans TPT1 inhibitors | AID 2149 | 74% of 2,400 active | inhibition, % at 5 µM | shares compounds with TPT1 inh | recombinant caTPT1, fluorescence polarization, RNase T1 coupled;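 active means inhibition above the primary screen limit, the mean inhibition of all tested compounds plus 3 SD, cut at about 25% in these data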
RNase T1 counter: blocks Aspergillus oryzae RNase T1, a TPT1 counter-screen; shares compounds with TPT1 inh; RNase T1 cleavage, fluorescence polarization, 1536-well; inhibition, % at 5 µM; 83% of 2,400 active;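 active means inhibition above the solvent-only control well mean plus 3 SD, limit set per screening run, cut at about 23% in these data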;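 further: inhibitors block cleavage so intact labeled substrate keeps polarization high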
A number is an active result; 0 = inactive; - = not tested or not shown.

SMILES	HNF4A DNA FP	TPT1 inh	IDE cell activ	CSN deneddyl inh	IDE inh	Rpn11 inh	caTPT1 confirm	RNase T1 counter
COc1ccc(C(=O)N2CCOCC2)cc1Br	0	0	0	0	0	0	-	-
COC(=O)C(NC(=O)c1ccco1)(Nc1nc(C2CC2)cs1)C(F)(F)F (configuration not stated)	0	0	0	0	0	0	-	-
CC(=O)c1cccc(Nc2nc(-c3ccccc3)nc3ccccc23)c1	0	0	0	0	0	0	-	-
CCC1C/C(=C/c2ccco2)C(=O)/C(=C/c2ccco2)C1 (configuration not stated)	-	68	-	-	0	-	75	80
COC(=O)c1sc2nc(CSc3nc4ccc(C)cc4[nH]3)[nH]c(=O)c2c1C	0	38	0	0	0	-	33	45
CC(=O)NC(Cc1ccccc1)C(=O)NC1CCN(C(=O)NCc2ccccc2)CC1 (configuration not stated)	0	-	0	0	-	0	-	-
O=C(Cn1ncc2c3ccccc3n(Cc3cccc(Cl)c3)c2c1=O)NCC1CCCO1 (configuration not stated)	0	29	0	0	0	-	98	94
CCOc1cc([N+](=O)[O-])cc2c1C(=O)Nc1ccccc1O2	0	30	0	43	0	-	44	55
COc1ccc(NC(=O)CSc2ccc3nnc(CCNC(=O)c4ccccc4)n3n2)cc1	0	40.8	0	0	0	0	0	0
COc1ccc(C2=NN(c3nc(-c4ccc(CNC(C)=O)cc4)cs3)C(c3ccco3)C2)cc1 (configuration not stated)	0	31	0	0	0	0	0	0
Cc1cc(=O)oc2cc(OC(C)C(=O)NCC3CCCO3)ccc12 (configuration not stated)	0	0	0	0	0	0	-	-
Oc1cccc(Nc2nc(O)c(/C=C3\C=Nc4ccccc43)s2)c1	0	77.2	0	0	0	-	129.6	129.7
CCN1CCc2c(sc(NC(=O)c3ccc(C(=O)c4ccccc4)cc3)c2C(N)=O)C1	0	0	0	0	0	0	-	-
O=C(/C=C/c1cn(CC(O)CN2CCCCCC2)c2ccccc12)c1cccs1 (configuration not stated)	0	57	0	0	0	-	68	76
O=[N+]([O-])c1cc(/C=N/N2CCOCC2)cs1	0	0	0	0	0	0	-	-
CC1CCCN(S(=O)(=O)c2ccc(C(=O)Nc3sc4c(c3C(N)=O)CCN(C)C4)cc2)C1 (configuration not stated)	0	73	0	0	0	0	64	71
C(=C\c1ccc2ccccc2n1)/c1ccccc1	0	0	0	0	0	0	-	-
O=C(CCn1c(=O)[nH]c2ccccc2c1=O)N1CCN(c2cccc(C(F)(F)F)c2)CC1	0	0	0	0	0	0	-	-
Nc1ccc2c(c1)C/C(=C/c1ccco1)C2=O	0	26.3	0	0	0	0	0	0
O=C(Nc1cccc(Br)c1)Oc1cccc2cccnc12	0	-	-	0	-	0	-	-
Cc1ccc(S(=O)(=O)Nc2cccc(N(C)S(C)(=O)=O)c2)cc1[N+](=O)[O-]	0	0	0	0	0	0	-	-
Nc1c(C(=O)Nc2ccc(S(=O)(=O)N3CCCC3)cc2)sc2nc3cc4c(cc3cc12)CCC4	0	39	0	0	0	0	25	34
Cc1cc(C)c2c(c1)[C@@H]1C=CC[C@@H]1[C@H](c1ccc(S(=O)(=O)N3CCOCC3)cc1)N2	0	0	0	0	0	0	-	-
COC(=O)/C=C/C(=O)N1CCN(c2cccc(Cl)c2)CC1	-	48	-	-	0	-	0	0
CCOc1cc(/C=C2\N=C(SC(C)C(N)=O)N(c3ccc(OC(F)F)cc3)C2=O)ccc1O (configuration not stated)	0	101	0	0	108	-	117	113
SMILES	HNF4A DNA FP	TPT1 inh	IDE cell activ	CSN deneddyl inh	IDE inh	Rpn11 inh	caTPT1 confirm	RNase T1 counter
CC(C)N1CCc2c(sc(NC(=O)c3ccc(S(=O)(=O)N4CCOCC4)cc3)c2C(N)=O)C1	0	36	0	0	0	0	43	56
Cc1cc(NC(=O)/C(C#N)=C/c2ccc(-c3ccc(SC(F)F)cc3)o2)n(-c2ccccc2)n1	0	57	0	64	0	-	57	66
CN(CC(=O)Nc1ccc(N2CCOCC2)cc1)C(=O)c1cc(S(=O)(=O)N(C)C)ccc1Cl	0	0	0	0	0	0	-	-
O=S(=O)(c1ccc(-c2ccon2)s1)N1CCN(c2ccncc2)CC1	-	44	-	-	0	-	0	26
CCC(=O)Nc1ccccc1C(=O)N1CCOCC1	0	0	0	0	0	0	-	-
CCOc1ccccc1C(=O)n1nc2nc(C)cc(C)c2c1N	0	44	0	0	0	0	0	0
CCCc1nc2ccc(Cl)cn2c1Cc1ccccc1	0	-	-	0	-	0	-	-
Cc1ccc(Cc2c(-c3cccc(Cl)c3)nc3ccc(C)cn23)cc1	0	-	-	0	-	0	-	-
Cc1ccc(N=Cc2nc(/C=C/c3cccc([N+](=O)[O-])c3)oc2O)cc1	0	28	0	0	0	0	39	51
O=C(Nc1nc(-c2ccccc2)cs1)c1ccco1	0	0	0	0	0	0	-	-
CCOc1ccccc1N1CCN(S(=O)(=O)c2cccc3nsnc23)CC1	0	0	0	0	0	0	-	-
CCOC(=O)Cn1c(C(F)(F)F)nc2nc(Cl)c(Cl)nc21	0	-	0	0	-	0	-	-
CC(=N)c1c(O)c2ccccc2oc1=O	0	27	0	0	0	0	0	0
O=C(NC1CC1)c1ccc(S(=O)(=O)NCC2CCCCC2)cc1	0	0	0	0	0	0	-	-
O=C(NCC(=O)N1CCN(C(=O)c2ccco2)CC1)c1ccccc1	0	0	0	0	0	0	-	-
COCCNc1nc(-c2cc(C)n(CCc3ccc(OC)cc3)c2C)cs1	0	48	0	0	0	0	0	0
N#CC1(C#N)C2=C(CCCC2)NC(c2ccccc2)C1(C#N)C#N (configuration not stated)	-	30	-	-	0	-	25	34
O=C(CNC(=O)C1CCCCC1)Nc1ccccc1Cl	0	0	0	0	0	0	-	-
COc1ccc(N/C=C\C(=O)c2ccc(Br)cc2)cc1OC	0	34	0	53	0	-	50	60
Cc1cc(C)n(C2CCCCC2OC(=O)c2ccccc2F)n1 (configuration not stated)	0	0	0	0	0	0	-	-
ON=C1CCCCCCCC1	0	-	0	0	-	0	-	-
O=[N+]([O-])c1cccc(CSc2nc3ccccc3[nH]2)c1	0	0	0	0	0	0	-	-
Cc1ccc(CNC(=O)c2cccc3c2C(=O)c2ccc(N4CCOCC4)cc2S3(=O)=O)cc1	0	-	0	0	0	0	-	-
